The test system of series [1] is PSMA. The conditions noted are these: cited from earlier work.
The target of series [2] is PSMA. The following applies: read-out: Kd to PSMA; cited from earlier work.
The conditions of series [3]: cited from earlier work.
Series [4] concerns PSMA-positive prostate cancer C4–2 cells. The series can be described thus: Cellular uptake of the micelle in cell monolayers. The following applies: 0.5 and 1 h incubation. The format is cell-based. In short, it runs like this: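 C4–2 cells seeded at 2×10^5 per well 24 h ahead. They were exposed at 37°C for 0.5 and 1 h to micelles with or without the PSMA ligand, or to free test compound. Cells were then PBS-washed and RIPA-lysed. Part of the lysate went to BCA protein assay; the rest was treated with 4N NaOH (RT, 1 h), neutralised with phosphate buffer and DCM-extracted. Uptake was normalised to total protein; mean ± SD, n = 3.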

Usually IC50 stands for the concentration that gives 50% inhibition. As usually defined, the Ki is a dissociation constant, usually derived from enzyme kinetics or from competition with a known ligand. In general, Kd refers to the free concentration of one partner at which half of the binding sites on the other are occupied at equilibrium, for simple one-to-one binding. Take `O=C(O)CCC(NC(=O)NC(CCC(=O)O)C(=O)O)C(=O)O` (centres unmarked) [DUPA, 2-[3-(1,3-dicarboxypropyl)ureido]pentanedioic acid]: in the series on PSMA [1] (read-out: IC50 towards PSMA), the half-maximal inhibitory concentration (IC50) was 47 nM. The inhibition constant (Ki) at PSMA [1] (read-out: Ki towards PSMA) is 8 nM. For the same molecule, on PSMA [2], the Kd is 14 nM.
As to `CO[C@H]1C(=O)[C@]2(C)[C@@H](OC)C[C@H]3OC[C@@]3(OC(C)=O)[C@H]2[C@H](OC(=O)c2ccccc2)[C@]2(O)C[C@H](OC(=O)[C@H](O)[C@@H](NC(=O)OC(C)(C)C)c3ccccc3)C(C)=C1C2(C)C` [cabazitaxel, Cabazitaxel], the water solubility entry in series [3] is “very low”. Moreover, the “cellular uptake, rank among groups” value in series [4] is reported as “lowest uptake”.

(Values after PMC7423752 (Acta biomaterialia, 2020).)
